In general, half-life refers to the time needed for the level to fall by half in the phase considered. Read a low half-life as rapid decline.

Data on six compounds can be found in ChEMBL document CHEMBL2311436, “Synthesis of acylated glycoconjugates as templates to investigate in vitro biopharmaceutical properties” (Bioorg Med Chem Lett, 2013).

Data set [1] relates to Liver microsomes. Description: In vitro intrinsic clearance in human liver microsomes assessed per milligram. Format: ADME, Microsome. A digest of the protocol:
(§1)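 Compounds were incubated with human liver microsomes, and mass spectrometry monitored parent loss and the appearance of mono-, di- and tri-acylated and fully deacylated hydrolysis products.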
On the technique in general: Liver microsomes are vesicles of endoplasmic reticulum, rich in cytochrome P450 enzymes.

Data set [2] is described as follows: (§2) Degradation half life in human plasma. Format: ADME, cell-free. A digest of the protocol:
(§3)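 Compounds were incubated in human plasma at 37 °C, and ester hydrolysis was followed by mass spectrometry. Tri-, di- and mono-acylated intermediates and the fully deacylated product were tracked by their characteristic molecular weights.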

The test system of data set [3] is Liver microsomes. Kind of data set: In vitro intrinsic clearance in human liver microsomes assessed per milligram of protein in presence of NADPH. Format: ADME, Microsome. The essentials:
as §1

Data set [4] concerns the target Albumin (Homo sapiens, UniProt P02768). Description: Binding affinity to human serum albumin by chromatographic HSA binding assay. Format: ADME. Particulars: isolated protein. The essentials: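 Protein binding was estimated from retention time on an immobilized human serum albumin (HSA) HPLC column, correlated against standard compounds with known protein binding values. This was used in place of equilibrium dialysis or ultrafiltration because the esters may deacylate under those conditions.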

The subject of data set [5] is Plasma. The data set is described as §2. Format: ADME, cell-free. A digest of the protocol: as §3

Albumin, sequence (P02768 whole entry): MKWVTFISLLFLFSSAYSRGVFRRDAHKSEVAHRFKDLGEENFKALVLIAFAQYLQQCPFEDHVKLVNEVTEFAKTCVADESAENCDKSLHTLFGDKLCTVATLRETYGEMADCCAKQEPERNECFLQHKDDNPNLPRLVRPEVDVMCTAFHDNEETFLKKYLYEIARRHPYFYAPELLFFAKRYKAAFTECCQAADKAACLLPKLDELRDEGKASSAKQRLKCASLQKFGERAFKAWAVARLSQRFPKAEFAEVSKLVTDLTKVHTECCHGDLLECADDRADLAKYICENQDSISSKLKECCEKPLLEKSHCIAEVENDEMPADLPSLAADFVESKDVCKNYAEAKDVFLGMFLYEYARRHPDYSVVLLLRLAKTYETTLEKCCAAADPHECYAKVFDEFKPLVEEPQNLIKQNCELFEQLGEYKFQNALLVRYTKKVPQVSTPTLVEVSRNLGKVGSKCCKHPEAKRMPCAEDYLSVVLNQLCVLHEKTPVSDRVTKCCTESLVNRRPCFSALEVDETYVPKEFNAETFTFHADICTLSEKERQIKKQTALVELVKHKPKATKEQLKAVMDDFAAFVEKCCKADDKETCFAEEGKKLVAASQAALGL

On to `CCCC(=O)OC[C@H]1O[C@@H](n2cc(-c3ccccc3)nn2)[C@H](OC(=O)CCC)[C@@H](OC(=O)CCC)[C@@H]1OC(=O)CCC`, for which the CLH in data set [1] amounted to 83 µL/min; in data set [3], 69 µL/min. The compound further gave a half-life in data set [2] of 555 min. In data set [4], this compound displayed an Activity of 96%.

Turning to `CCC(=O)OC[C@H]1O[C@@H](n2cc(-c3ccccc3)nn2)[C@H](OC(=O)CC)[C@@H](OC(=O)CC)[C@@H]1OC(=O)CC`, the CLH result in data set [1] and in data set [3] was “ND(Unstable)” each time. Also, in data set [2], the half-life turned out to be 26 min. For the same compound, in data set [4], the Activity was determined as 88%.

Turning to `CCCCC(=O)OC[C@H]1O[C@@H](n2cc(-c3ccccc3)nn2)[C@H](OC(=O)CCCC)[C@@H](OC(=O)CCCC)[C@@H]1OC(=O)CCCC`, the CLH in data set [1] and in data set [3] was less than 7 µL/min in each case. Further, the t1/2 result in data set [5] is given as “Stable”. The compound further showed an Activity in data set [4] of less than 99%.

Take `CC(=O)OC[C@H]1O[C@@H](n2cc(-c3ccccc3)nn2)[C@H](OC(C)=O)[C@@H](OC(C)=O)[C@@H]1OC(C)=O`: the figures for the CLH in data set [1] and in data set [3] were 423 µL/min and 397 µL/min, respectively. This compound displayed a half-life in data set [2] of 55 min. In data set [4], this compound showed an Activity of 59%.

For `OC[C@H]1O[C@@H](n2cc(-c3ccccc3)nn2)[C@H](O)[C@@H](O)[C@@H]1O`, the CLH in data set [1] and in data set [3] was less than 7 µL/min throughout. In addition, the t1/2 result in data set [5] is “Stable”. Moreover, the Activity in data set [4] came out at 19%.

As to `CC(C)CC(=O)OC[C@H]1O[C@@H](n2cc(-c3ccccc3)nn2)[C@H](OC(=O)CC(C)C)[C@@H](OC(=O)CC(C)C)[C@@H]1OC(=O)CC(C)C`, the CLH in data set [1] and in data set [3] was less than 7 µL/min each time. Further, the t1/2 result in data set [5] is given as “Stable”. In data set [4], the Activity is on record as less than 99%.
